# ChEMBL document CHEMBL4342411, “Novel multitarget 5-arylidenehydantoins with arylpiperazinealkyl fragment: Pharmacological evaluation and investigation of cytotoxicity and metabolic stability” (Bioorg Med Chem, 2019)
# System: Mus musculus
# Experiment: Effect on locomotor activity in Swiss albino mouse at 0.625 mg/kg, ip
# Assay type: ADME, organism-based
# Conditions: in vivo
# Procedure, shortened: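 Male Swiss albino mice were dosed ip in 1% Tween 80 at 10 ml/kg 60 min before testing. Each mouse was placed individually in a cage in a photobeam activity monitor. Ambulation crossings were counted from 2 to 6 min.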
row,SMILES,Activity
1,COc1ccc(/C=C2\NC(=O)N(CCCCN3CCN(c4cccc(Cl)c4Cl)CC3)C2=O)cc1OC,Non-Toxic

# Biological target: T1, 5-hydroxytryptamine receptor 1A (Homo sapiens) (UniProt P08908)
# T1 sequence (whole entry): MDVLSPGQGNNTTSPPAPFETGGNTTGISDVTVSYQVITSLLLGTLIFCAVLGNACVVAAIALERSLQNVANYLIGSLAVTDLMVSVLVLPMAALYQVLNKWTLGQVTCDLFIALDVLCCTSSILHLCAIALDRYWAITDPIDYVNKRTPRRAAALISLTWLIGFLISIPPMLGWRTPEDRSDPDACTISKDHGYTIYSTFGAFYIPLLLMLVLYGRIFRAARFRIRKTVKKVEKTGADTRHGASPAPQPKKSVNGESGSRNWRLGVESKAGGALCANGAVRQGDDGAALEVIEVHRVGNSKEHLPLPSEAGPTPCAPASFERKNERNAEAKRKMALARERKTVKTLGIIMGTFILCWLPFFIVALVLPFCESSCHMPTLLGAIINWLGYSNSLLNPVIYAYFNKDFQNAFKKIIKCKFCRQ
# Experiment: Antagonist activity at human recombinant 5-HT1A receptor expressed in CHOK1 cells incubated for 25 mins followed by addition of […] by microbeta2 scintillation counter relative to control
# Assay type: cell-based
# Conditions: not given
# Procedure, shortened: (§1)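 Aequorin Ca2+ assay in antagonist mode in CHO-K1 cells expressing human 5-HT1A, Gα16 and mitochondrial aequorin, loaded with 5 μM coelenterazine h. Cells were injected onto the compounds (8–10 concentrations) and incubated for 25 min.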
row,Emax [%],SMILES
1,15,COc1ccc(/C=C2\NC(=O)N(CCCCN3CCN(c4cccc(Cl)c4Cl)CC3)C2=O)cc1OC

# System: SW480
# Experiment: Cytotoxicity against human SW480 cells assessed as growth inhibition measured after 72 hrs by MTT assay
# Assay type: functional, cell-based
# Conditions: SW480, 72 h
# Procedure, shortened: (§2)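 Cells were seeded at 1 × 10^4 per well: SW480 in MEM, PC3 in RPMI 1640, HaCaT in DMEM high glucose, each with 10% FBS. Compounds were added at 10–140 µM and incubated for 72 h. MTT was then added at 0.5 mg/mL in serum-free medium for 4 h at 37 °C. Formazan was dissolved in DMSO/isopropanol (1:1) and read at 570 nm. IC50 was given in µM; untreated cells served as control.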
row,SMILES,IC50 [nM]
1,COc1ccc(/C=C2\NC(=O)N(CCCCN3CCN(c4cccc(Cl)c4Cl)CC3)C2=O)cc1OC,255000

# Biological target: T2, 5-hydroxytryptamine receptor 7 (Homo sapiens, UniProt P34969)
# T2 sequence (P34969 whole entry): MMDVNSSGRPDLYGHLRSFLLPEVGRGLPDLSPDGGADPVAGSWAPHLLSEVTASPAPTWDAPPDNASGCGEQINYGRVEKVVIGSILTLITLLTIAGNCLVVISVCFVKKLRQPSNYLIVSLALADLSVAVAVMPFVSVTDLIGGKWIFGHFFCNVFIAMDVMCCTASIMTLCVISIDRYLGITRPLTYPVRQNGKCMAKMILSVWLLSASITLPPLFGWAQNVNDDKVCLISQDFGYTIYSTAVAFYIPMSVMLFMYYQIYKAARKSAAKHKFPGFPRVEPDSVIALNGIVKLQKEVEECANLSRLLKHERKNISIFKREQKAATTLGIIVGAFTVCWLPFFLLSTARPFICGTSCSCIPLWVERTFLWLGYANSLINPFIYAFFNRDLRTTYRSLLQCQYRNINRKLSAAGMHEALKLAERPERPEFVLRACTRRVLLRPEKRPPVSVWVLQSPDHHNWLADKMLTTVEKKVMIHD
# Experiment: Antagonist activity at human recombinant 5-HT7 receptor expressed in CHOK1 cells measured after 60 mins in the presence of serotonin by LANCE TR-FRET assay relative to control
# Assay type: cell-based
# Conditions: not given
row,Emax [%],SMILES
1,37,COc1ccc(/C=C2\NC(=O)N(CCCCN3CCN(c4cccc(Cl)c4Cl)CC3)C2=O)cc1OC

# Biological target: T1, 5-hydroxytryptamine receptor 1A (Homo sapiens)
# Experiment: Agonist activity at human recombinant 5-HT1A receptor expressed in CHOK1 cells measured after 1 hr by microbeta2 scintillation counter relative to control
# Assay type: cell-based
# Conditions: not given
# Procedure, shortened: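 Aequorin Ca2+ assay in CHO-K1 cells coexpressing mitochondrial aequorin, human 5-HT1A and Gα16. Thawed cells were loaded with coelenterazine h (5 μM final) for 16 h at 16 °C in the dark with agitation, then diluted to 5000 cells/ml. After 1 h they were injected onto the compounds (8–10 concentrations) and luminescence was recorded for 30 s.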
row,Emax [%],SMILES
1,12,COc1ccc(/C=C2\NC(=O)N(CCCCN3CCN(c4cccc(Cl)c4Cl)CC3)C2=O)cc1OC

# Biological target: T2, 5-hydroxytryptamine receptor 7
# Experiment: biochemical
# Assay type: cell-based, CHO
# Conditions: not given
row,Ki [nM],SMILES
1,0.8,COc1ccc(/C=C2\NC(=O)N(CCCCN3CCN(c4cccc(Cl)c4Cl)CC3)C2=O)cc1OC

# System: HaCaT
# Experiment: Cytotoxicity against human HaCaT cells assessed as growth inhibition measured after 72 hrs by MTT assay
# Assay type: cell-based
# Conditions: not given
# Procedure, shortened: as §2
row,SMILES,IC50 [nM]
1,COc1ccc(/C=C2\NC(=O)N(CCCCN3CCN(c4cccc(Cl)c4Cl)CC3)C2=O)cc1OC,296000

# System: not listed separately
# Experiment: Selectivity index, ratio of IC50 for human HaCaT cells for human PC3 cells
# Assay type: toxicity
# Conditions: HaCaT cells versus PC3 cells, read-out: Ratio IC50
row,SMILES,selectivity ratio
1,COc1ccc(/C=C2\NC(=O)N(CCCCN3CCN(c4cccc(Cl)c4Cl)CC3)C2=O)cc1OC,1.31

# Biological target: 5-hydroxytryptamine receptor 2A (Homo sapiens) (UniProt P28223)
# Sequence (P28223 whole entry): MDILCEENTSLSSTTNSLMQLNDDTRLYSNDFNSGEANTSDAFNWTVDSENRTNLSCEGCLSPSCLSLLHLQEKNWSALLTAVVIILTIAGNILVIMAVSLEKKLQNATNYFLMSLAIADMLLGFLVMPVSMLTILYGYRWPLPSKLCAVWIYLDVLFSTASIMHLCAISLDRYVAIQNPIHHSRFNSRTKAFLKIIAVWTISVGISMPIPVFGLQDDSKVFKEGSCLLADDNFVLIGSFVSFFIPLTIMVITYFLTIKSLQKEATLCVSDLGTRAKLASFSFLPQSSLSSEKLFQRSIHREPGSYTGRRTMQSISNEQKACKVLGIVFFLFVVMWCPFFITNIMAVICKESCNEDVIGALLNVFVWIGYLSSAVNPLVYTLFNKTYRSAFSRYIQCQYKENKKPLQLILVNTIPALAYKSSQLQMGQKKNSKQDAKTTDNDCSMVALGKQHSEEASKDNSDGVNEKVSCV
# Experiment: not given
# Conditions: HEK293, at 0.1 µM
row,inhibition [%],SMILES
1,82,COc1ccc(/C=C2\NC(=O)N(CCCCN3CCN(c4cccc(Cl)c4Cl)CC3)C2=O)cc1OC

# Biological target: T2, 5-hydroxytryptamine receptor 7
# Experiment: Antagonist activity at human recombinant 5-HT7 receptor expressed in CHOK1 cells assessed as equilibrium binding constant measured after 60 mins in the presence of serotonin by LANCE TR-FRET assay
# Assay type: cell-based
# Conditions: not given
row,Kb [nM],SMILES
1,54.3,COc1ccc(/C=C2\NC(=O)N(CCCCN3CCN(c4cccc(Cl)c4Cl)CC3)C2=O)cc1OC

# System: PC-3
# Experiment: Cytotoxicity against human PC3 cells assessed as growth inhibition measured after 72 hrs by MTT assay
# Assay type: functional, cell-based
# Conditions: PC-3, 72 h
# Procedure, shortened: as §2
row,SMILES,IC50 [nM]
1,COc1ccc(/C=C2\NC(=O)N(CCCCN3CCN(c4cccc(Cl)c4Cl)CC3)C2=O)cc1OC,227000

# Biological target: T3, 5-hydroxytryptamine receptor 1A (Homo sapiens, UniProt P08908)
# T3 sequence (P08908 whole entry): T1 sequence (whole entry)
# Experiment: Antagonist activity at human recombinant 5-HT1A receptor expressed in CHOK1 cells incubated for 25 mins followed by addition of methiothepin by microbeta2 scintillation counter
# Assay type: cell-based
# Conditions: in the assay text read “serotonin” for “methiothepin”; read-out: IC50
# Procedure, shortened: as §1
row,IC50 [nM],SMILES
1,39,COc1ccc(/C=C2\NC(=O)N(CCCCN3CCN(c4cccc(Cl)c4Cl)CC3)C2=O)cc1OC

# Biological target: 3',5'-cyclic-AMP phosphodiesterase 4B (Homo sapiens) (UniProt Q07343)
# Sequence (Q07343 whole entry): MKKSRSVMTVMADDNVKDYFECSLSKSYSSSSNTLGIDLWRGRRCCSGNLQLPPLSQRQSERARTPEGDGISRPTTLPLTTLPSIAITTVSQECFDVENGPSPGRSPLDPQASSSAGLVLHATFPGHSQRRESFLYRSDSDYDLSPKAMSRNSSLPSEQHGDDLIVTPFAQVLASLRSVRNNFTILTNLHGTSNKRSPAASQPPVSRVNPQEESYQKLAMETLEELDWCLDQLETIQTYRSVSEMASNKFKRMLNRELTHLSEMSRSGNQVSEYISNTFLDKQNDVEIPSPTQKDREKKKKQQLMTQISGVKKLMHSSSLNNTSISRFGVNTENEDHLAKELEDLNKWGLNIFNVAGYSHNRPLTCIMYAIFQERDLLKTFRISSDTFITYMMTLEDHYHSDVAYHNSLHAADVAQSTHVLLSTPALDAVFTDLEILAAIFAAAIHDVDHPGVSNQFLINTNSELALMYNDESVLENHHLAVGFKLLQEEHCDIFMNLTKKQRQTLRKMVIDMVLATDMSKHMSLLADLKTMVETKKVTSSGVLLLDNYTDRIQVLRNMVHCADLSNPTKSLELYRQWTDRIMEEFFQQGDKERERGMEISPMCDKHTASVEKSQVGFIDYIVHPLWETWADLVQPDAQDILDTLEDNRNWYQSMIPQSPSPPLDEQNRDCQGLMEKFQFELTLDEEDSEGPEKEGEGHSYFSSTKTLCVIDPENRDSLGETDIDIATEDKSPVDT
# Experiment: Inhibition of human recombinant full length N-terminal GST-tagged PDE4B1 expressed in baculovirus infected Sf9 cells at 10^-5 M using cAMP as substrate incubated for 20 mins followed by substrate addition by luciferase assay relative to control
# Conditions: not given
row,inhibition [%],SMILES
1,5,COc1ccc(/C=C2\NC(=O)N(CCCCN3CCN(c4cccc(Cl)c4Cl)CC3)C2=O)cc1OC

# Biological target: 5-hydroxytryptamine receptor 6 (Homo sapiens) (UniProt P50406)
# Sequence (P50406 whole entry): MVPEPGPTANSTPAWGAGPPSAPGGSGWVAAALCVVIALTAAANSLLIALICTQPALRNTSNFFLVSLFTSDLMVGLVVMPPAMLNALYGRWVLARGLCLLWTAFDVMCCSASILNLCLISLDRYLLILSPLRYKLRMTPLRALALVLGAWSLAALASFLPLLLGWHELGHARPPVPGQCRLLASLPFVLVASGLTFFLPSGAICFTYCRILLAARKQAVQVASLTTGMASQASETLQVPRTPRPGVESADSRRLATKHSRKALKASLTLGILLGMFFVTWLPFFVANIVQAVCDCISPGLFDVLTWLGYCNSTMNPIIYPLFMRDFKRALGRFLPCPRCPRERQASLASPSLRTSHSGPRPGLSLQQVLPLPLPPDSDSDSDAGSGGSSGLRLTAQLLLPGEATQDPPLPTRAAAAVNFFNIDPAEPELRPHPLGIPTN
# Experiment: Displacement of [3H]-LSD from human recombinant 5-HT6 receptor expressed in CHO cells at 10^-6 M incubated for 60 mins by microbeta2 scintillation counter relative to control
# Assay type: cell-based
# Conditions: not given
# Procedure, shortened: (§3)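 Radioligand displacement from recombinant human receptor membranes, tested at two final concentrations (10^-6 and 10^-7 M), with scintillation counting. Results were expressed as percent inhibition of specific binding.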
row,inhibition [%],SMILES
1,82,COc1ccc(/C=C2\NC(=O)N(CCCCN3CCN(c4cccc(Cl)c4Cl)CC3)C2=O)cc1OC

# Biological target: T2, 5-hydroxytryptamine receptor 7
# Experiment: Antagonist activity at human recombinant 5-HT7 receptor expressed in CHOK1 cells measured after 60 mins in the presence of serotonin by LANCE TR-FRET assay
# Assay type: cell-based
# Conditions: not given
row,IC50 [nM],SMILES
1,163,COc1ccc(/C=C2\NC(=O)N(CCCCN3CCN(c4cccc(Cl)c4Cl)CC3)C2=O)cc1OC

# Biological target: 5-hydroxytryptamine receptor 2A (Homo sapiens) (UniProt P28223)
# Experiment: not given
# Conditions: HEK293, at 1 µM
row,inhibition [%],SMILES
1,98,COc1ccc(/C=C2\NC(=O)N(CCCCN3CCN(c4cccc(Cl)c4Cl)CC3)C2=O)cc1OC

# Biological target: 5-hydroxytryptamine receptor 6 (Homo sapiens) (UniProt P50406)
# Experiment: Displacement of [3H]-LSD from human recombinant 5-HT6 receptor expressed in CHO cells at 10^-7 M incubated for 60 mins by microbeta2 scintillation counter relative to control
# Assay type: cell-based
# Conditions: not given
# Procedure, shortened: as §3
row,inhibition [%],SMILES
1,6,COc1ccc(/C=C2\NC(=O)N(CCCCN3CCN(c4cccc(Cl)c4Cl)CC3)C2=O)cc1OC

# Biological target: T1, 5-hydroxytryptamine receptor 1A (Homo sapiens)
# Experiment: Antagonist activity at human recombinant 5-HT1A receptor expressed in CHOK1 cells assessed as equilibrium binding constant incubated for 25 mins followed by addition of methiothepin by microbeta2 scintillation counter
# Assay type: cell-based
# Conditions: in the assay text read “serotonin” for “methiothepin”
# Procedure, shortened: as §1
row,Kb [nM],SMILES
1,1.3,COc1ccc(/C=C2\NC(=O)N(CCCCN3CCN(c4cccc(Cl)c4Cl)CC3)C2=O)cc1OC

# Biological target: T2, 5-hydroxytryptamine receptor 7
# Experiment: Agonist activity at human recombinant 5-HT7 receptor expressed in CHOK1 cells by LANCE TR-FRET assay relative to control
# Assay type: cell-based
# Conditions: not given
# Procedure, shortened: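 cAMP assay in CHO-K1 cells expressing human 5-HT7 […], at 2x10^5 cells/ml in HBSS with 5 mM HEPES, IBMX and 0.1% BSA, pH 7.4. Cells were stimulated with the compounds (8 concentrations) for 60 min at room temperature. cAMP was read by LANCE Ultra TR-FRET after 1 h with tracer and antibody. EC50 was obtained by nonlinear regression.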
row,Emax [%],SMILES
1,13,COc1ccc(/C=C2\NC(=O)N(CCCCN3CCN(c4cccc(Cl)c4Cl)CC3)C2=O)cc1OC

# System: Mus musculus
# Experiment: Antidepressant activity in Swiss albino mouse assessed as decrease in immobility time at 0.625 mg/kg, ip measured after 60 mins by forced swim test relative to control
# Assay type: functional
# Parameters: scale not given: the % may be the effect or the level left
# Conditions: not given
# Procedure, shortened: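 Male Swiss albino mice (22–26 g), 7–10 per dose, were dosed ip in 1% Tween 80 at 10 ml/kg 60 min before the test. In the Porsolt test, each mouse was placed for 6 min in a cylinder with 6 cm of water at 23–25 °C. Immobility was scored over the last 4 min and compared with vehicle controls by ANOVA/Bonferroni.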
row,SMILES,Activity [%]
1,COc1ccc(/C=C2\NC(=O)N(CCCCN3CCN(c4cccc(Cl)c4Cl)CC3)C2=O)cc1OC,27

# Biological target: T3, 5-hydroxytryptamine receptor 1A
# Experiment: Displacement of [3H]-8-OH-DPAT from human recombinant 5-HT1A receptor expressed in HEK293 cells incubated for 60 mins by microbeta2 scintillation counter
# Assay type: cell-based
# Conditions: not given
row,Ki [nM],SMILES
1,0.2,COc1ccc(/C=C2\NC(=O)N(CCCCN3CCN(c4cccc(Cl)c4Cl)CC3)C2=O)cc1OC

# System: not listed separately
# Experiment: Selectivity index, ratio of IC50 for human HaCaT cells to IC50 for human SW480 cells
# Conditions: not given
row,SMILES,Ratio IC50
1,COc1ccc(/C=C2\NC(=O)N(CCCCN3CCN(c4cccc(Cl)c4Cl)CC3)C2=O)cc1OC,1.16
